Activity calls are given as the source filed them. No cut-off for these calls is given here.
Assays:
Homo sapiens [1] = organism: Homo sapiens; assay: Selectivity index, ratio of IC50 for recombinant human MAOA expressed in baculovirus infected BTI insect cells to IC50 for recombinant human MAOB expressed in baculovirus infected BTI insect cells
How it was run: (§1)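 Recombinant human MAO-A or MAO-B with p-tyramine substrate; H2O2 production detected by Amplex Red. Compounds diluted in DMSO/PBS (final DMSO <0.1%) and incubated with enzyme and substrate 15 min at 37 °C in the dark. Fluorescence read at ex/em 545/590 nm; mean ± SD of three independent experiments.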

MAO-A = target: T1, MAO-A (Homo sapiens, UniProt P21397); assay: Inhibition of recombinant human MAOA expressed in baculovirus infected BTI insect cells at 100 uM using p-tyramine as substrate measured after 15 mins by Amplex red reagent based fluorescence assay relative to control; conditions: probe p-tyramine; how it was run: as §1
T1 sequence (P21397 whole entry): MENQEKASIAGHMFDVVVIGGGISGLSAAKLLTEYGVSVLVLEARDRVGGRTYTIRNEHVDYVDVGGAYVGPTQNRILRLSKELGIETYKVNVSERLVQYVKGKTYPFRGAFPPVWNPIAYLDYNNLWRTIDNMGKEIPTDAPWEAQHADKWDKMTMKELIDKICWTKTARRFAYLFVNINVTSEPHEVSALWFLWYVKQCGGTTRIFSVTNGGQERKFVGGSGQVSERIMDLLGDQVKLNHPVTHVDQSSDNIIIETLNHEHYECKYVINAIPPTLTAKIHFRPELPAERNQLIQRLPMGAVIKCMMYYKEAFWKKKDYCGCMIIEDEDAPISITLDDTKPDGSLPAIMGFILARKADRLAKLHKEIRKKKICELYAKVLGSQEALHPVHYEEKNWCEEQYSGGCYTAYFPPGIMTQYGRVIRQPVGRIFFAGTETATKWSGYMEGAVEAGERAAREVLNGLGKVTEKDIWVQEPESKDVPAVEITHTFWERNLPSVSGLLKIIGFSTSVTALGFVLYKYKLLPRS

Homo sapiens [2] = organism: Homo sapiens; assay: Inhibition of self-induced amyloid beta (1 to 42) (unknown origin) peptide aggregation at 25 uM measured after 48 hrs by thioflavin-T fluorescence assay relative to control
in vitro = conditions: PAMPA, pH 7.4
[3] = target: T2, Amine oxidase [flavin-containing] B (Homo sapiens, UniProt P27338); assay: biochemical; type: cell-based, BTI
T2 sequence (P27338 whole entry): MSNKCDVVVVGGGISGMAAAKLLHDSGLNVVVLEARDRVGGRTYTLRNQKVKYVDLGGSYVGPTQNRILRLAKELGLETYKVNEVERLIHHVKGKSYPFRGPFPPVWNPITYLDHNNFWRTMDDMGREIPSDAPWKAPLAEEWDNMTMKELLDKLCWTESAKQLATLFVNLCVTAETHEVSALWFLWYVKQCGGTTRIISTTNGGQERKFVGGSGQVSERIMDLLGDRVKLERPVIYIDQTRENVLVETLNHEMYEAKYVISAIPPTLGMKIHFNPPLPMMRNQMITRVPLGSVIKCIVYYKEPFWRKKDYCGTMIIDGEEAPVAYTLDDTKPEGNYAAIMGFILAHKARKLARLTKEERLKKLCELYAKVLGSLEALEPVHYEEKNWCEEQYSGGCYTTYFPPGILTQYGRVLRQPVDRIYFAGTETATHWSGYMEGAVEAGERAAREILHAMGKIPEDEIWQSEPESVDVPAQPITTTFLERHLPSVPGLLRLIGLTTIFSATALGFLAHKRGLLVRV

[4] = target: T2, Amine oxidase [flavin-containing] B; assay: Inhibition of recombinant human MAOB expressed in baculovirus infected BTI insect cells at 100 uM using p-tyramine as substrate measured after 15 mins by Amplex red reagent based fluorescence assay relative to control; conditions: 0.25 h; how it was run: as §1
SH-SY5Y = assay: Neuroprotective activity against 6-OHDA-induced cell death in human SH-SY5Y cells assessed as increase in cell survival at 1.563 to 25 uM incubated for 24 hrs by MTT assay; type: functional, cell-based; conditions: dose 1.563-25 µM
How it was run: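 SH-SY5Y cells co-incubated with 200 µM 6-OHDA and compound at 1.563, 3.125, 6.25, 12.5 or 25 µM for 24 h. Viability read by MTT assay against a 6-OHDA-only group. Means ± SEM of three independent experiments.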

Homo sapiens [5] = organism: Homo sapiens; assay: Inhibition of self-induced amyloid beta (1 to 42) (unknown origin) peptide aggregation assessed as reduction in number of amyloid beta aggregates by TEM analysis

Compound | Ratio IC50 (Homo sapiens [1]) | inhibition at 0.25 h, 100 µM (MAO-A) | inhibition (Homo sapiens [2]) | Papp at 16 h (in vitro) | IC50 [3] | inhibition at 100 µM [4] | Activity (SH-SY5Y) | inhibition (Homo sapiens [5])
C#CCN(C)CCCCOc1ccc(C(C)=O)cc1OC | > 87 | 21.1% | 21.8% | 12.5 ×10⁻⁶ cm/s | 1.15 µM | – | – | –
C#CCN(C)CCCCOc1ccc(C(C)=O)cc1 | > 1770 | 28.6% | 6.18% | 10.6 ×10⁻⁶ cm/s | 0.0565 µM | – | – | –
C#CCN(C)CCCCCCOc1ccc(C(C)=O)cc1 | > 4900 | 37.3% | 12.7% | 8.69 ×10⁻⁶ cm/s | 0.0204 µM | – | – | –
C#CCN(C)CCCCCOc1ccc2c(c1)CCC2=O | > 1060 | 31% | 11.4% | 10.9 ×10⁻⁶ cm/s | 0.0948 µM | – | – | –
C#CCN(C)CCCCCCCCOc1ccc2c(c1)OCCC2=O | > 237 | 28.6% | 0.34% | 8.91 ×10⁻⁶ cm/s | 0.422 µM | – | – | –
C#CCN(C)CCCCCOc1ccc(C(C)=O)cc1OC | > 15 | 39.5% | 5.74% | 12.9 ×10⁻⁶ cm/s | 6.52 µM | – | – | –
C#CCN(C)CCCCCCOc1ccc2c(c1)OCC2=O | > 1930 | 11.7% | 9.76% | 8.3 ×10⁻⁶ cm/s | 0.0519 µM | – | – | –
C#CCN(C)CCCCCCOc1ccc2c(c1)CCC2=O | > 777 | 4.42% | 0.68% | 12.8 ×10⁻⁶ cm/s | 0.129 µM | – | – | –
C#CCN(C)CCCCCCOc1ccc2c(c1)CCCC2=O | > 751 | 25% | 18.1% | 8.58 ×10⁻⁶ cm/s | 0.133 µM | – | – | –
C#CCN(C)CCCCCOc1ccc(C=O)c(OC)c1 | > 17 | 27.1% | 0.82% | 14 ×10⁻⁶ cm/s | 5.73 µM | – | – | –
C#CCN(C)CCCCOc1ccc2c(c1)CCCC2=O | > 1380 | 30.9% | 13.4% | 8.7 ×10⁻⁶ cm/s | 0.0725 µM | – | – | –
C#CCN(C)CCCCCCOc1ccc(C=O)c(OC)c1 | > 181 | 37.4% | 0.99% | 11.2 ×10⁻⁶ cm/s | 0.552 µM | – | – | –
C#CCN(C)CCCCCOc1ccc2c(c1)CCCC2=O | > 2160 | 26.1% | 10.3% | 10.6 ×10⁻⁶ cm/s | 0.0463 µM | – | – | –
CN(C)CCCN1c2ccccc2Sc2ccc(Cl)cc21 [CHLORPROMAZINE] | – | – | – | 7.12 ×10⁻⁶ cm/s | – | – | – | –
C#CCN(C)CCCCCCOc1ccc2c(c1)OCCC2=O | > 855 | 34.1% | 0.66% | 8.54 ×10⁻⁶ cm/s | 0.117 µM | – | – | –
C#CCN(C)CCCCOc1ccc2c(c1)CCC2=O | > 273 | 7.93% | 31.3% | 9.61 ×10⁻⁶ cm/s | 0.366 µM | – | – | –
C#CCN(C)CCCCOc1ccc(C=O)c(OC)c1 | – | 29.4% | 0.86% | 13.1 ×10⁻⁶ cm/s | – | 41.2% | – | –
C#CCN(C)CCCCOc1ccc2c(c1)OCCC2=O | > 1700 | 22.8% | 43.9% | 13.7 ×10⁻⁶ cm/s | 0.0589 µM | – | – | –
C#CCN[C@@H]1CCc2ccccc21 [RASAGILINE] | – | 47.9% | – | – | – | – | Active | –
C#CCN(C)CCCCCOc1cccc(OC)c1 | > 991 | 32.3% | 22.2% | 10.5 ×10⁻⁶ cm/s | 0.101 µM | – | – | –
COc1cc(/C=C/C(=O)CC(=O)/C=C/c2ccc(O)c(OC)c2)ccc1O | – | – | 46.1% | – | – | – | – | Active
C[C@]12CC[C@@H]3c4ccc(O)cc4CC[C@H]3[C@@H]1CC[C@@H]2O [ESTRADIOL] | – | – | – | 12.4 ×10⁻⁶ cm/s | – | – | – | –
C#CCN(C)CCCOc1ccc2c(c1)OCCC2=O | > 9 | 32.1% | 7.77% | 9.21 ×10⁻⁶ cm/s | 11.4 µM | – | – | –

Source: ChEMBL document CHEMBL4765373, “Design, synthesis and biological evaluation of rasagiline-clorgyline hybrids as novel dual inhibitors of monoamine oxidase-B and amyloid-β aggregation against Alzheimer's disease” (Eur J Med Chem, 2020)
